Results as given in ChEMBL document CHEMBL1123815, “Heteroarotinoids. Synthesis, characterization, and biological activity in terms of an assessment of these systems to inhibit the induction of ornithine decarboxylase activity and to induce terminal differentiation of HL-60 cells” (J Med Chem, 1987).

Legend:
Format in all cases: functional
[1] = molecular target: T1, Ornithine decarboxylase (Mus musculus) (UniProt P00860); test: Inhibition of TPA induced ODC(Ornithine decarboxylase) activity in mice epidermis at 34 nmol in the presence of TPA
T1 sequence (whole entry): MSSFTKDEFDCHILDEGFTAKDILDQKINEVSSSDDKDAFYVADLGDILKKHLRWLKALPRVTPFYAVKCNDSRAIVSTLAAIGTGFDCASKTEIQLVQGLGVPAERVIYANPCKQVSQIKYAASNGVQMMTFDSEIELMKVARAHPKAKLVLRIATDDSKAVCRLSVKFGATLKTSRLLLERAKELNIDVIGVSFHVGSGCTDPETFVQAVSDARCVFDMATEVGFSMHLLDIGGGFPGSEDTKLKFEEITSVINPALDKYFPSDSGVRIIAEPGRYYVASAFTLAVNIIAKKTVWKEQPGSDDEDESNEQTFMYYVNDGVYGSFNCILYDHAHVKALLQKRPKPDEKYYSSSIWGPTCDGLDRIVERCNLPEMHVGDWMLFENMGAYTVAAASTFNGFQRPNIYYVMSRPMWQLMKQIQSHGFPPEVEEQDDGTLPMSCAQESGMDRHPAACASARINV
Procedure, shortened: (§1)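 Mouse epidermis in vivo: retinoid applied to shaved back 1 h before topical 10 nmol TPA. Mice killed 5 h after TPA. Epidermis separated, homogenized and centrifuged at 30000 g. Soluble ODC activity measured as nmol CO2 released per 30 or 60 min per mg protein. Values are mean ± SE of three groups of three mice. Percent inhibition = (acetone+TPA ODC − retinoid ODC)/(acetone+TPA ODC) × 100.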

[2] = molecular target: T1, Ornithine decarboxylase (Mus musculus); test: Inhibition of TPA induced ODC(Ornithine decarboxylase) activity in mice epidermis at 34 nmol in the presence of TPA compared to control value; procedure, shortened: as §1
[3] = molecular target: T1, Ornithine decarboxylase (Mus musculus); test: Inhibition of TPA induced ODC(Ornithine decarboxylase) activity in mice epidermis at 17 nmol in the presence of 13-cis-retinoic acid + TPA; procedure, shortened: as §1
[4] = molecular target: T1, Ornithine decarboxylase (Mus musculus); test: Inhibition of TPA induced ODC(Ornithine decarboxylase) activity in mice epidermis at 17 nmol in the presence of 13-cis-retinoic acid + TPA compared to control value; procedure, shortened: as §1
[5] = molecular target: T1, Ornithine decarboxylase (Mus musculus); test: Inhibition of TPA induced ODC(Ornithine decarboxylase) activity in mice epidermis at 0 nmol in the presence of acetone+ TPA; procedure, shortened: as §1
[6] = molecular target: T1, Ornithine decarboxylase (Mus musculus); test: Inhibition of TPA induced ODC(Ornithine decarboxylase) activity in mice epidermis at 0 nmol in the presence of acetone + TPA; procedure, shortened: as §1
[7] = molecular target: T1, Ornithine decarboxylase (Mus musculus); test: Inhibition of TPA induced ODC(Ornithine decarboxylase) activity in mice epidermis at 17 nmol in the presence of TPA; procedure, shortened: as §1
[8] = molecular target: T1, Ornithine decarboxylase (Mus musculus); test: Inhibition of TPA induced ODC(Ornithine decarboxylase) activity in mice epidermis at 0 nmol in the presence of acetone; procedure, shortened: as §1
[9] = molecular target: T1, Ornithine decarboxylase (Mus musculus); test: Inhibition of TPA induced ODC(Ornithine decarboxylase) activity in mice epidermis at 17 nmol in the presence of TPA compared to control value; procedure, shortened: as §1
[10] = molecular target: T1, Ornithine decarboxylase (Mus musculus); test: Inhibition of TPA induced ODC(Ornithine decarboxylase) activity in mice epidermis at 0 nmol in the presence of acetone+TPA; procedure, shortened: as §1
[11] = molecular target: T1, Ornithine decarboxylase (Mus musculus); test: Inhibition of TPA induced ODC(Ornithine decarboxylase) activity in mice epidermis at 34 nmol in the presence of trans-retinoic acid + TPA compared to control value; procedure, shortened: as §1
[12] = molecular target: T1, Ornithine decarboxylase (Mus musculus); test: Inhibition of TPA induced ODC(Ornithine decarboxylase) activity in mice epidermis at 34 nmol in the presence of trans-retinoic acid + TPA; procedure, shortened: as §1

## C/C(=C\c1ccc(C=O)cc1)c1ccc2c(c1)C(C)(C)CCO2
[1]
  ODC activity ((nM of CO2) hr-1 (mg of protein)-1): 3.5
[2]
  inhibition: 34%

## CC(/C=C/C=C(\C)c1ccc2c(c1)C(C)(C)CCO2)=C\C(=O)O
[1]
  ODC activity ((nM of CO2) hr-1 (mg of protein)-1): 1.4
[2]
  inhibition: 74%

## C/C(=C\c1ccc(C#N)cc1)c1ccc2c(c1)C(C)(C)CCO2
[1]
  ODC activity ((nM of CO2) hr-1 (mg of protein)-1): 1.77
[2]
  inhibition: 0%

## CC(/C=C/C=C(\C)c1ccc2c(c1)C(C)(C)CCS2)=C\C(=O)OCCN1C(=O)c2ccccc2C1=O
[1]
  ODC activity ((nM of CO2) hr-1 (mg of protein)-1): 0.97
[2]
  inhibition: 42%

## COC(=O)c1ccc(/C=C(\C)c2ccc3c(c2)C(C)(C)CCO3)cc1
[1]
  ODC activity ((nM of CO2) hr-1 (mg of protein)-1): 0.95
[3]
  ODC activity ((nM of CO2) hr-1 (mg of protein)-1): 0.14
[4]
  inhibition: 92%
[5]
  ODC activity ((nM of CO2) hr-1 (mg of protein)-1): 1.67
[2]
  inhibition: 43%

## CC(/C=C/C=C(\C)c1ccc2c(c1)C(C)(C)CCS2)=C\C(=O)O
[6]
  ODC activity ((nM of CO2) 30min-1 (mg of protein)-1): 0.9
[3]
  ODC activity ((nM of CO2) 30min-1 (mg of protein)-1): 0.1
[7]
  ODC activity ((nM of CO2) 30min-1 (mg of protein)-1): 0.1
[8]
  ODC activity ((nM of CO2) 30min-1 (mg of protein)-1): 0
[9]
  inhibition: 89%
[4]
  inhibition: 89%

## C/C(=C\c1ccc(CO)cc1)c1ccc2c(c1)C(C)(C)CCO2
[1]
  ODC activity ((nM of CO2) hr-1 (mg of protein)-1): 1.7
[10]
  ODC activity: 5.3
[11]
  inhibition: 81%
[2]
  inhibition: 68%
[12]
  ODC activity: 1

## COC(=O)c1ccc(/C=C(\C)c2ccc3c(c2)C(C)(C)CO3)cc1
[1]
  ODC activity ((nM of CO2) hr-1 (mg of protein)-1): 1.5
[2]
  inhibition: 72%

## CCOC(=O)/C=C(C)/C=C/C=C(\C)c1ccc2c(c1)C(C)(C)CCS2
[7]
  ODC activity ((nM of CO2) 30min-1 (mg of protein)-1): 0
[8]
  ODC activity ((nM of CO2) 30min-1 (mg of protein)-1): 0
[9]
  inhibition: 100%
